# Compound activity deposited in PubChem BioAssay by several laboratories.
# Compounds with a hit are over-represented: about 2.3% of the library has one in this group of screens.
# tolC growth inh: growth inhibitors of E. coli BW25113 tolC mutant; growth inhibition, % at 10 µM (by protocol); OD615; hit rate 2.2% among 65,000;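 active means growth inhibition at or above a cutoff equal to the mean over every tested compound plus 3 SD, cut at about 60% in these data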;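 further: growth measured after 20 h incubation at 37 °C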
#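 Test system: E. coli BW25113 ΔtolC::kan bacteria | Medium: Kanamycin-containing LB broth (50 µg/mL) | Dosing: One dose of 10 µM final | Times: 20 h incubation with compound, 37 °C | Detection: Optical density read at 615 nm | Read-out basis: Percent growth inhibition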
# HePTP inhibitor: human HePTP phosphatase inhibition; inhibition, % at 20 µM; hit rate 0.64% among 110,000; P35236; recombinant HePTP phosphatase activity, OD absorbance; AID 521; in the data active means inhibition above about 50%;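 further: plate controls were vehicle for no effect and reference inhibitor for full effect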
# Target sequence (P35236 whole entry, looked up): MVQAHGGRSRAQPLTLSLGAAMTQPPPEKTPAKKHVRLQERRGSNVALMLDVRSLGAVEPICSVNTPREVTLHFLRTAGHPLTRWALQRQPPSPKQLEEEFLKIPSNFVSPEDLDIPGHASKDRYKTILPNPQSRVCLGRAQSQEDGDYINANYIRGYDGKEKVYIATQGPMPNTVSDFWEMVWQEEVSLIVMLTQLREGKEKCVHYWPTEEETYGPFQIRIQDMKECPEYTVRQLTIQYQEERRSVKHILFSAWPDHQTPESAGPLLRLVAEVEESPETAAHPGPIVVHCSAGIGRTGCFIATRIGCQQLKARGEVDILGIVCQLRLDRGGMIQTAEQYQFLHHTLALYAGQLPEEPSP
# PLAP act: human PLAP activation; P05187; purified PLAP enzyme, luminescent substrate read-out; active compounds read high; activation fold at 20 µM; hit rate 1.2% among 96,000; in the data active means activation fold above about 2
# Ecoli WT expand: blocks growth of wild type E. coli BW25113; AID 710; growth inhibition, % at 100 µM; OD600 absorbance; hit rate 0.15% among 98,000;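 active means growth inhibition above about 50% at one test dose, limit read from the data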;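 further: growth measured after 20 h incubation at 37 °C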
# AP ELISA ortho: alternative pathway complement inhibition, orthogonal assay | Human serum alternative complement pathway, LPS-coated ELISA, C3 deposition; tested in compound mixtures | inhibition, % at 5 µM | hit rate 0.08% among 62,000;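 active means inhibition above 30% in each of the two pooled mixtures holding the compound, so the lower value exceeds 30%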;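 further: 0% = serum in Mg-EGTA without compound and 100% = EDTA serum blank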
#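 Test system: human serum complement alternative pathway, C3 deposition onto LPS / Medium: Mg2+-EGTA GVB++ buffer containing human serum at 1:15 dilution / Probe or stimulus: Plate-bound LPS / Times: 1 h at 37 °C / Signal: ELISA with HRP anti-human C3 antibody, TMB substrate, absorbance 450 nm / Measure: percent inhibition / Repeats: two pool placements per compound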
# Starred values were filed as active, the others as inactive; x = not tested or not shown.
SMILES,tolC growth inh,HePTP inhibitor,PLAP act,Ecoli WT expand,AP ELISA ortho
COc1cc(OC)cc(-n2nnnc2SCC(=O)N2CCCc3ccccc32)c1,84.4*,8.9,1.1,-10.0,9.2
Cc1ccc(S(=O)(=O)NC(CC(C)C)C(=O)Nc2nccs2)cc1 (centres undefined),x,x,2.2*,-1.0,x
COc1ccccc1C(=O)NN1C(=O)/C(=C/c2ccc(N(C)C)cc2)SC1=S,x,7.3,x,x,x
Cc1ccc(S(=O)(=O)Nc2cccc3cccnc23)cc1,x,x,1.2,-3.0,x
CC(C)(C)c1[nH]nc2c1C(c1cccnc1)C(C#N)=C(N)O2 (centres undefined),3.0,1.1,0.9,12.0,9.0
Cn1c(=O)n(CCc2ccccc2)c(=O)c2c1nc1n2CCCN1CCc1ccccc1,76.5*,4.3,1.5,-26.0,-12.7
CCCCn1c(CN2CCN(c3cccc(Cl)c3)CC2)nc2c1c(=O)n(C)c(=O)n2C,30.7,1.1,2.1*,8.0,2.3
O=C(C[n+]1cccc(NC(=O)c2ccccc2)c1)c1ccccc1,x,x,0.9,10.0,x
COc1ccc(-c2nc(C)c(C(C)=O)n2O)cc1OC,9.8,-3.6,1.1,2.0,3.0
O=C1NC(=S)N(c2ccc(Cl)cc2)C(=O)/C1=C/C=C/c1ccccc1,x,61.9*,x,x,x
Cc1ccc(-c2noc(CN3CCN(c4ccccc4F)CC3)n2)cc1,84.4*,5.9,0.9,4.0,8.0
Cc1ccc(OCCOCCOc2ccc(Cl)cc2/C=N\n2cnnc2)cc1,x,1.3,x,x,x
Cc1ccc(/C(O)=C2\C(=O)C(=O)N(c3cc(C)on3)C2c2cccc(Br)c2)cc1 (centres undefined),64.6*,-2.7,1.2,-7.0,0.7
Cc1cccc(C(=O)Nc2cc(-c3nc4ncccc4o3)ccc2C)c1,x,5.6,x,x,x
C=CCN1C(=O)/C(=C\c2ccc(-c3ccc(C)cc3Br)o2)C(=O)NC1=S,x,102.1*,x,x,x
CC1CCCN(c2ncnc3c2cnn3-c2ccc(Cl)cc2)C1 (centres undefined),96.1*,-2.5,x,x,15.8
CC(C)(C)Sc1nc(O)cc(=O)[nH]1,-25.9,1.5,0.9,-4.0,34.0*
CCCCCCn1c2c(c(=N)c3c1CCC3)CCC2,89.9*,3.4,0.8,24.0,18.9
O=C(COc1cccc(Oc2ccccc2)c1)Nc1ccc(SC(F)F)cc1,x,x,0.5,-6.0,x
COCCNC(=O)c1ccc(I)cc1,x,6.3,x,x,x
CN(C)CCCNC(=O)c1ccccc1Cl,x,-3.0,x,x,x
COc1ccccc1C1SCCN1S(=O)(=O)c1cccc(C(F)(F)F)c1 (centres undefined),63.3*,-12.7,1,-18.0,2.7
CCCCCNC(=O)c1ccc2c(=O)[nH]c3c(C(=O)NCC4CCCO4)sc(=S)n3c2c1 (centres undefined),100.0*,4.3,1.6,-5.0,13.5
CC1CCCN(C/C(O)=C(\C#N)c2nc3ccccc3[nH]2)C1 (centres undefined),-16.0,3.5,2*,4.0,16.3
Cc1ccc2oc(C(=O)Nc3ccc([N+](=O)[O-])cc3Cl)c(C)c2c1,x,-2.6,x,x,x
SMILES,tolC growth inh,HePTP inhibitor,PLAP act,Ecoli WT expand,AP ELISA ortho
CCOc1ccccc1NC(=O)c1c(N)sc2c1CCC(C)C2 (centres undefined),x,2.6,x,x,x
Cc1ccc(C)c(NC(=O)c2ccccc2O)c1,80.5*,2.9,0.9,3.0,8.6
O=C(/C=C/c1ccco1)Nc1ccccc1-c1ccccc1,x,4.8,x,x,x
COc1ccc(OC)c(NC(=O)CSCc2cnn(-c3ccccc3)c2-n2cccc2)c1,48.9,1.1,1.3,-22.0,10.9
CCOc1cc(C2c3c(n[nH]c3C)C(=O)N2c2ccc(C)cc2)ccc1O (centres undefined),x,x,1.9,5.0,x
Cc1cc([N+](=O)[O-])nn1Cc1ccccc1F,x,x,1,11.0,x
CCN1CCN(Cc2cccc(Oc3ccccc3)c2)CC1,x,x,2.2*,-1.0,x
O=C(O)[C@H](CO)Nc1ncnc2sc3c(c12)CCC3,x,x,0.8,5.0,x
CCC1(c2ccccc2)C(=O)N(C(=O)c2ccccc2)C(=O)N(C(=O)c2cc(OC)c(OC)c(OC)c2)C1=O (centres undefined),x,-12.3,x,x,x
CC(=O)c1ccc(N2C(=O)c3ccc(-c4nc5ccccc5c(=O)o4)cc3C2=O)cc1,x,-7.8,x,x,x
CCOc1ccc(N2C(=O)NC(=O)/C(=C/c3ccc(-c4ccc(C(=O)O)c(Cl)c4)o3)C2=O)cc1,x,102.6*,x,x,x
CCOC(=O)c1c(NC(C)=O)sc2c1CC(C)(C)OC2,x,-6.4,x,x,x
CC(C)C(=O)Nc1ccc(NC(=O)c2ccco2)cc1,x,-2.7,x,x,x
COc1cccc(-c2nnc(NC(=O)c3ccccc3Br)o2)c1,72.2*,8.7,x,x,14.9
CCOC(=O)c1cc(CC)sc1NC(=O)COc1ccc(Cl)cc1Cl,x,7.3,x,x,x
O=C(NCCO)/C(=C/c1cccc([N+](=O)[O-])c1)NC(=O)c1cccs1,x,-0.3,x,x,x
O=C(O)C1CC=CCC1C(=O)Nc1ccc(S(=O)(=O)N2CCCc3ccccc32)cc1 (centres undefined),61.0*,12.8,1.3,5.0,0.3
CCN(CC)c1ccc(C(=O)Nc2ccncc2)cc1,x,7.1,x,x,x
Cc1ccc(OCC(=O)N(C)c2ccccc2)c(C)c1,x,4.6,x,x,x
c1ccc(CN2CCN(c3ncnc4nc[nH]c34)CC2)cc1,-13.8,10.3,2.1*,6.0,6.9
Cn1c(NCCO)nc2c(c1=O)C1(CCCCC1)Cc1ccccc1-2,37.3,5.0,1.3,-10.0,13.8
Cc1ccc(S(=O)(=O)N(Cc2cc3cc4c(cc3[nH]c2=O)OCCO4)CC2CCCO2)cc1 (centres undefined),-13.9,-1.9,1.3,-7.0,4.3
CCc1ccc(S(=O)(=O)NCCc2csc(-c3ccccc3)n2)s1,92.8*,x,1.1,-16.0,x
c1ccc(-c2nc(CSc3nnc(-c4cccs4)o3)cs2)cc1,63.3*,4.8,x,-28.0,16.0
COc1ccc(NC(=O)n2nc(C(F)(F)F)nc2N)cc1,x,6.4,x,x,x
SMILES,tolC growth inh,HePTP inhibitor,PLAP act,Ecoli WT expand,AP ELISA ortho
COc1ccc(/C(O)=C2/C(=O)C(=O)N(CCCCCC(=O)O)C2c2ccc(F)cc2)cc1 (centres undefined),x,0.2,x,x,x
Cc1cc(NCc2cccnc2)nc2ccccc12,x,-4.6,x,x,x
COc1ccc(-c2cc(-c3cc(Cl)ccc3O)[nH]n2)cc1,x,2.0,x,x,x
Cc1cccc(N2C(=O)CN=C2Nc2nc(C)cc(C)n2)c1,x,x,2.6*,7.0,x
CCN1/C(=C/c2ccc3cccc(C)c3[n+]2CC)Sc2ccccc21,x,x,0.4,72.0*,x
Cc1cc(Br)ccc1N1C(=O)/C(=C/C=C/c2ccccc2)C(=O)NC1=S,x,-3.1,x,x,x
O=C(O)CCN1C(=O)/C(=C/c2ccc(-c3ccc(Cl)cc3)o2)SC1=S,x,102.4*,x,x,x
CCOc1cc(CNCCO)cc(Br)c1OCc1ccc(Cl)cc1Cl,x,x,1.3,80.0*,x
CN(c1cccc(NC(=O)Nc2cccc(Cl)c2)c1)S(C)(=O)=O,61.3*,10.0,1.3,29.0,-11.3
CCC(CC)C1C(C#N)=C(N)Oc2n[nH]c(-c3ccccc3)c21 (centres undefined),x,2.9,0.8,-8.0,x
CCOC(=O)c1ccc(N2C(=O)c3n[nH]c(C)c3C2c2cccnc2)cc1 (centres undefined),-6.5,3.7,2.3*,0.0,17.7
CC1CCc2c(sc3nc(CN4CCOCC4)nc(NS(=O)(=O)c4cccc([N+](=O)[O-])c4)c23)C1 (centres undefined),x,x,2.1*,-1.0,x
CCOc1cccc(-c2nnc(NC(=O)c3ccco3)s2)c1,x,10.5,x,x,x
